FGF22 binding – shifts melting point of recombinant human FGF22; Q9HCT0; recombinant FGF22 thermal shift, SYPRO orange fluorescence; percent of sucrose octasulfate shift, DMSO zero; activity (Tm shift, normalised), % at 9.99 µM; 1.5% of 340,000 active;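 active = mean Tm shift, scaled 0 neutral to 100 positive control, at about 1.3% or above, every replicate too, limit read from the data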
Cneo AK release – Cryptococcus neoformans lysis via adenylate kinase release; lysis activity, % at 15 µM; 0.2% of 360,000 active; AID 651654; C. neoformans lysis, adenylate kinase release luminescence, 4 h; normalised: neutral wells 0, clomiphene wells 100;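 active = mean lysis activity across replicates of at least 80%, whatever share of replicates individually reach that level; inactive = mean lysis activity below 80%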
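Material: C. neoformans cells; Schedule: 4 h static compound exposure, 37 °C, read 1 h post-reagent; Measured by: adenylate kinase release luminescence; Read-out: signal increase indicating cell lysis; Controls: Clomiphene as positive lysis control.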
Ecoli rRNA inh – inhibits bacterial ribosomal RNA function over humanized ribosomes; E. coli WT GFP vs humanized-ribosome RFP mutants, fluorescence, 24 h; hits give low values; DMSO median 0, no signal -100; GFP signal change (wild-type ribosome), % (test concentration not listed); 1.6% of 350,000 active;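 active = significant combined selectivity score with lowered wild-type GFP, culture density cut under 30%, mutant RFP and density less affected; inactive = any of these conditions unmet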
HIV Env fusion – inhibitors of HIV Env-mediated cell fusion; HeLa-JRFL Env/CEM21 cell fusion, luciferase; inhibition, % at 12.3 µM; 1.1% of 360,000 active;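 active = mean replicate inhibition score of at least 50 and every replicate individually at or above 50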;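 note: 0% = plate neutral controls and 100% = maraviroc near 300 nM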
ERAP1 HTS inh – ERAP1 (human) enzyme inhibition; 0.15% of 340,000 active; inhibition, % at 10.7 µM; recombinant ERAP1, Leu-AMC fluorescence, 60 min;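 active = mean replicate inhibition of at least 30%, or all replicates individually reaching that 30% level; inactive = mean below 30% and not every replicate reaching it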;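 note: 0% = neutral control wells and 100% = L-leucinethiol positive control wells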
PGC1a acetyl inh – lowers PGC1a acetylation signal in U2OS cells; AlphaScreen anti-acetyl-lysine; with virally co-expressed GCN5 acetyltransferase; inhibition, % at 15.6 µM; 0.17% of 350,000 active; AID 651687;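 active = every replicate shows inhibition of at least 40%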;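 note: 0% = neutral control wells and 100% = positive control wells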
An asterisk follows results filed as active; ! = not active in a repeat; [ ] = another dose, or the depositor's remark. In the library only some 3.5% were active in any assay of this set; here they are far more common.

For Cc1ccc(S(=O)(=O)N(C)C)cc1NC(=O)CSc1nnnn1-c1ccc(O)cc1 the results were FGF22 binding 0, Cneo AK release 2, Ecoli rRNA inh -5, HIV Env fusion 2, ERAP1 HTS inh -4 and PGC1a acetyl inh 7.
For COc1ccc(NC(=O)CC2C(=O)N(c3ccc(OC)cc3)C(=S)N2NC(=O)c2cccc(F)c2)cc1 (stereo not given) the results were HIV Env fusion -66.
Screening O=C(CN1CCN(C(=O)c2ccccc2)CC1)Nc1ccc(Br)cn1 returned Cneo AK release -2 and PGC1a acetyl inh -1.
For CC(=O)c1cccc(NC(=S)NC2CCCCCCC2)c1 the results were FGF22 binding 0, Cneo AK release 129*, Ecoli rRNA inh -19, ERAP1 HTS inh 5 and PGC1a acetyl inh -2.
For COc1cc(OC)cc(C(=O)NC(C)c2ccc(Br)cc2)c1 (stereo not given) the results were FGF22 binding 0, Cneo AK release -1, Ecoli rRNA inh 16, HIV Env fusion -49, ERAP1 HTS inh -2 and PGC1a acetyl inh -2.
Screening CCCCCCSc1cccc(-c2nc3ccc(Cl)cn3c2NCc2ccccc2)c1 returned FGF22 binding 0, Cneo AK release -1, Ecoli rRNA inh 5, HIV Env fusion 72*!, ERAP1 HTS inh -1 and PGC1a acetyl inh -4.
COCCN1Cc2cc(C(=O)OC)c3c(c2C1=O)c1ccccc1n3S(=O)(=O)c1ccc(OC)cc1 was read as FGF22 binding 0, Ecoli rRNA inh -1, HIV Env fusion 34 and ERAP1 HTS inh -4.
CC(=O)N(C)C[C@H]1Oc2cc(-c3ccccc3F)ccc2S(=O)(=O)N([C@H](C)CO)C[C@H]1C was read as FGF22 binding 0, Cneo AK release -3, Ecoli rRNA inh -10, HIV Env fusion 4[16.7 µM], ERAP1 HTS inh 0 and PGC1a acetyl inh 7.
Cc1ccc(S(=O)(=O)N2C[C@@H](O)COC[C@@H]3O[C@H](CC(=O)NCc4ccc5c(c4)OCO5)CC[C@H]32)cc1 was read as FGF22 binding 0, Cneo AK release 109*, Ecoli rRNA inh -4, HIV Env fusion 3[16.7 µM], ERAP1 HTS inh -1 and PGC1a acetyl inh -8.
`O=C(OCC(=O)N1CCN(C(=O)c2ccco2)CC1)c1cc(S(=O)(=O)Nc2ccc(Cl)cc2)ccc1O` gave FGF22 binding 0, Ecoli rRNA inh -11, HIV Env fusion 9 and ERAP1 HTS inh 6.
COc1ccc(-c2cc(C(=O)NN)[nH]n2)cc1OC was read as FGF22 binding 0, Ecoli rRNA inh -22*, HIV Env fusion -3, ERAP1 HTS inh -1 and PGC1a acetyl inh -4.
For CCCCCSc1nnc(C)c(=O)[nH]1 the results were FGF22 binding 0, Ecoli rRNA inh -4, ERAP1 HTS inh 1 and PGC1a acetyl inh 91*.
For Cc1ccc(OCCn2c(=S)[nH]c3c(N)ncnc32)cc1 the results were FGF22 binding 0, Cneo AK release -2, Ecoli rRNA inh -37*, HIV Env fusion -24, ERAP1 HTS inh 1 and PGC1a acetyl inh 16.
Screening Cc1ccc(CNC(=O)COC(=O)c2cccnc2Cl)cc1 returned FGF22 binding 43*, Cneo AK release 1, Ecoli rRNA inh 2, ERAP1 HTS inh 0 and PGC1a acetyl inh -5.
`COc1ccc(C(=O)NC(=S)NNC(=O)c2ccccc2C)cc1` gave FGF22 binding 0, Cneo AK release 2, Ecoli rRNA inh -41*, HIV Env fusion 15 and ERAP1 HTS inh 0.
For Cc1ccc(C(=O)Nc2ncc([N+](=O)[O-])s2)cc1 the results were FGF22 binding 0, Cneo AK release -10, Ecoli rRNA inh -52*, HIV Env fusion 36, ERAP1 HTS inh -2 and PGC1a acetyl inh -23.
For C[C@@H]1CCCCO[C@@H](CN(C)CC2CCCCC2)[C@@H](C)CN([C@@H](C)CO)C(=O)c2cc(N(C)C)ccc2O1 the results were FGF22 binding -1, Cneo AK release 1, Ecoli rRNA inh 3, HIV Env fusion -12[16.7 µM], ERAP1 HTS inh 4 and PGC1a acetyl inh -18.
CCOC(=O)C1=Nc2ccccc2C1=[N+]=[N-] was read as PGC1a acetyl inh 45*.
`CCCCC[n+]1cccc2c3ccccc3ccc21` gave FGF22 binding 0, Ecoli rRNA inh -22, HIV Env fusion 97* and ERAP1 HTS inh 17.
For O=C(NCCN1CCOCC1)c1cccc(S(=O)(=O)N2CCCCC2)c1 the results were FGF22 binding 0, Cneo AK release -1, Ecoli rRNA inh 10, HIV Env fusion 15, ERAP1 HTS inh 3 and PGC1a acetyl inh -2.
`O=C(Nc1ccccc1)C1CC(=O)n2ncnc2N1` (stereo not given) gave FGF22 binding 0, Cneo AK release -2, Ecoli rRNA inh 21, ERAP1 HTS inh -1 and PGC1a acetyl inh -6.
For CCC(C)NS(=O)(=O)c1ccc(S(=O)(=O)N2CCCC3(CCCCC3)C2)cc1 (stereo not given) the results were Cneo AK release -1, Ecoli rRNA inh 9, HIV Env fusion 77*, ERAP1 HTS inh 2 and PGC1a acetyl inh -11.
Screening CCOc1ccc2nc(N3CCCC(C(=O)NCCCN4CCCCC4)C3)sc2c1 (stereo not given) returned FGF22 binding 0, Cneo AK release 7, Ecoli rRNA inh 4, HIV Env fusion 1, ERAP1 HTS inh 3 and PGC1a acetyl inh -4.
For COCC(=O)Nc1ccc2c(c1)OC[C@@H](C)N(Cc1cncnc1)C[C@@H](C)[C@H](OC)CN(C)C2=O the results were Ecoli rRNA inh 1 and PGC1a acetyl inh 0.
For Cc1ccc2oc(C(=O)N(CCO)Cc3ccccc3)c(C)c2c1 the results were FGF22 binding 0, Cneo AK release -1, Ecoli rRNA inh -17*, HIV Env fusion 10, ERAP1 HTS inh 2 and PGC1a acetyl inh -5.
Screening COc1cccc(-n2c(SCC(=O)NC3CC3)nc3ccccc3c2=O)c1 returned FGF22 binding 43*, Cneo AK release 0, Ecoli rRNA inh 7, HIV Env fusion 0, ERAP1 HTS inh 1 and PGC1a acetyl inh -5.

Source: PubChem BioAssay (Broad Institute)
